One assay relates to PlcRIV. The assay is described as follows: plcA'-lacZ β-galactosidase assay in 407. In kind it is cell-based, Bacillus thuringiensis. Particulars: 2 µM peptide, 1 h. The method in brief: (§1)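 Reporter strain 407 (plcA′Z ΔplcR–papR), carrying plcR on plasmid pHT304 under its own promoter, grown in LB without antibiotics at 37°C with vigorous shaking to stationary-phase onset T0 (OD600 3 ± 0.3). Cultures split into 12 ml fractions. Cognate synthetic PapR penta- or heptapeptide added at 2 µM final, then 1 h incubation. 2 ml pelleted for β-galactosidase assay. Each assay run at least three times.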

In the next assay the test system is PlcRI'III. Description: plcA'-lacZ β-galactosidase assay, chimeric PlcRI'III. It is filed as cell-based, Bacillus thuringiensis. The following applies: 2 µM heptapeptide, 1 h, PlcRI'III chimera. The method in brief:
(§2)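 Reporter strain Bacillus 407 (plcA′Z ΔplcR–papR), which carries a plcA promoter–lacZ fusion, was complemented with pHT304-based plasmids carrying modified plcR genes under their own promoter. Cultures were grown in LB without antibiotics at 37°C with vigorous shaking to stationary-phase onset (OD600 3 ± 0.3), then split into 12 ml fractions. Synthetic peptide was added to 2 µM final for 1 h. β-galactosidase was assayed on 2 ml pellets, with at least three repeats.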

For the next assay, the system named is PlcRIII. Description: plcA'-lacZ β-galactosidase assay in 407. The following applies: 2 µM peptide, 1 h. It is filed as cell-based, Bacillus thuringiensis. Summed up:
as §1

For the next assay, the system named is PlcRA278K. The assay is described as follows: plcA'-lacZ β-galactosidase assay, PlcRA278K mutant. In kind it is cell-based, Bacillus thuringiensis. Particulars: 2 µM heptapeptide, 1 h; similar to PlcRI'II response. The method in brief:
as §2

For the next assay, the system named is PlcRII. Description: plcA'-lacZ β-galactosidase assay in 407. The following applies: 2 µM peptide, 1 h. In kind it is cell-based, Bacillus thuringiensis. Summed up:
as §1

The test system of another assay is PlcRI'II. The assay is described as follows: plcA'-lacZ β-galactosidase assay, chimeric PlcRI'II. It is filed as cell-based, Bacillus thuringiensis. The following applies: 2 µM heptapeptide, 1 h, PlcRI'II chimera. The method in brief:
as §2

In the next assay the target is T1, PlcR (Bacillus thuringiensis, UniProt Q45782).
T1 sequence (Q45782 1-285): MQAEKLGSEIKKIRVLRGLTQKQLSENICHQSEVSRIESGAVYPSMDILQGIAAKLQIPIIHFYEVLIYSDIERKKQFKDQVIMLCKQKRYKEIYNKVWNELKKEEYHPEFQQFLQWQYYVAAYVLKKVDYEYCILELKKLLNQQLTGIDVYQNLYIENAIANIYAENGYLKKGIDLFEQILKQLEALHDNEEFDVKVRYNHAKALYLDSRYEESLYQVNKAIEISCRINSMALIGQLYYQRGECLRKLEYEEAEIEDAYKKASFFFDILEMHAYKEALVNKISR
The assay is described as follows: Steady-state fluorescence anisotropy binding titrations.

Peptide text beside a SMILES is read from it.

The values that follow come from paper PMC2441798 (Nucleic Acids Research, 2008).

As usually defined, the Kd is the constant that tells how readily two partners part at equilibrium. A lower Kd goes with a tighter complex.

As for LPFEH, in the assay on PlcRIV, the “activation of plcA'lacZ expression (in words)” value was “activated”.

NELPFEF: the “activation of PlcRI'III (in words)” value in the assay on PlcRI'III is “partly restores”. As for VPFEF, the “activation of plcA'lacZ expression (in words)” value in the assay on PlcRIII is “activated”. As to SDMPFEF, the “activation of PlcRA278K (in words)” value in the assay with PlcRA278K is “activated”. For the same compound, the “activation of plcA'lacZ expression (in words)” value in the assay on PlcRII is “activated”. Besides, in the assay on PlcRI'II, the “activation greater than that of wild-type PlcRI by PapRI” value is listed as “about 2 fold” and the “activation less than that of PlcRII by PapRII” value is 2 fold. Turning to NEVPFEF, in the assay with PlcRI'III, the “activation of PlcRI'III (in words)” value is “not activated”. In addition, the “activation of plcA'lacZ expression (in words)” value in the assay with PlcRIII was “activated”. Compound `CC(C)C[C@H](N)C(=O)N1CCC[C@H]1C(=O)N[C@@H](Cc1ccccc1)C(=O)N[C@@H](CCC(=O)O)C(=O)N[C@@H](Cc1ccccc1)C(=O)O` [LPFEF] (H-LPFEF-OH) had a Kd at PlcR of 41 µM. With MPFEF, in the assay on PlcRII, the “activation of plcA'lacZ expression (in words)” value is “activated”. In the case of `CC(C)C[C@H](NC(=O)[C@H](CC(=O)O)NC(=O)[C@H](C)N)C(=O)N1CCC[C@H]1C(=O)N[C@@H](Cc1ccccc1)C(=O)N[C@@H](CCC(=O)O)C(=O)N[C@@H](Cc1ccccc1)C(=O)O` [ADLPFEF] (H-ADLPFEF-OH), the Kd at PlcR is 25 µM. On to SDLPFEH, for which the “activation of plcA'lacZ expression (in words)” value in the assay with PlcRIV was “activated”.
